Test results from article PMC3808079 (Oncogene, 2012).
Each block holds one compound with its values, some of them ahead of it. Ends that are not written are not given here.

Key:
PIKE-A/Akt interaction [1] = molecular target: T1, PIKE-A/Akt interaction (Homo sapiens, UniProt P31749+Q99490); assay: In vitro binding assay, GST-PIKE-A; settings: short synthetic peptides; Figure 5b
In short: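 Purified recombinant GST-PIKE-A (a.a. 1–356) was bound to glutathione beads and incubated, with test peptides, with lysates of HEK293 cells transfected with HA-Akt, 3 h at 4 °C. Bead-bound proteins were run on 10% SDS-PAGE and immunoblotted with anti-HA. GST proteins were verified by Coomassie staining.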

LN-Z308 cells [2] = assay: Cell viability assay; assay type: cell-based, human
In short: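 Cells (5 × 10^3/well) grown in DMEM/10% FBS were seeded in 96-well plates. Next day, medium was replaced with fresh medium containing test peptides (50 μM) or vehicle, for 16 h at 37 °C. For combinations, cells got various concentrations of the test peptide with TMZ (25 μM) or BCNU (50 μM). Viability was read by MTT. Mean±s.d., 3–4 independent experiments; Student's t-test.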

LN-Z308 cells [3] = assay: Transwell; assay type: cell-based, human; settings: synthetic peptide 50 μM, 16 h, Figure 6c
In short: (§1)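 Cells (1 × 10^5/well) were seeded in six-well plates and treated with test peptides (50 μM) for 16 h. Invasion through Matrigel was measured in a transwell system (8 μm pore polycarbonate membrane). Mean±s.d. of 3–4 independent experiments; Student's t-test.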

[4] = system: Akt signaling in LN-Z308 cells; assay: Immunoblotting of Akt phosphorylation and downstream signaling; assay type: cell-based, human; settings: peptide-treated cell lysates, dose-dependent, immunoblot, Figure 7b
LN229 cells [5] = assay: Transwell; assay type: cell-based, human; settings: synthetic peptide 50 μM, 16 h, Figure 6c
In short: as §1

PIKE-A/Akt interaction [6] = molecular target: T1, PIKE-A/Akt interaction; assay: ELISA-based protein interaction assay; assay type: binding; settings: peptide 10 μM; Figure 5c
PIKE-A/Akt interaction [7] = molecular target: T1, PIKE-A/Akt interaction; assay type: binding
In short: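 HEK293 cells were co-transfected with GST-PIKE-A and HA-Akt. After 40 h, lysates were collected and GST-PIKE-A was pulled down on glutathione beads in the presence of test peptides. Bound HA-Akt was detected by anti-HA immunoblot. GST-PIKE-A was verified with anti-GST-HRP.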

LN229 cells [8] = assay: Cell viability assay; assay type: cell-based, human
LN229 cells [9] = assay: Colony formation assay; assay type: cell-based, human; settings: Figure 6e; for Colony numbers: drug alone, soft agar, 2 weeks
In short: (§2)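 Soft-agar assay: 50 000 cells per well in 0.4% agar with 10% FBS in DMEM, plated over a 0.6% agar base, with test peptide, drug or vehicle. Combinations used various doses of the test peptide with TMZ or BCNU. Cells grew 2 weeks at 37 °C. Colonies were stained with MTT, counted and normalized to vehicle (%). Mean±s.d.; Student's t-test.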

LN-Z308 cells [10] = assay: Colony formation assay; assay type: cell-based, human; settings: for Colony numbers: drug alone, soft agar, 2 weeks
In short: as §2

LN-Z308 cells [11] = assay: Cell migration, wound-healing assay; assay type: cell-based, human; settings: synthetic peptide 50 μM, 10 h, Figure 6b
In short: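 LN-Z308 monolayers were grown to confluence in six-well plates and scratched with a pipette tip, then washed to remove nonadherent cells. Medium containing test peptides (50 μM) or DMSO was added at 0 h, and cells were incubated 10 h. Wound area was imaged by light microscopy. % wound healed = 100-[(final area/initial area) × 100%]. Mean±s.d. of three or four independent experiments; Student's t-test.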

[12] = system: PIKE-A/Akt interaction in HEK293 cells; assay: GST pull-down from co-transfected HEK293 cells treated with synthetic peptides; assay type: cell-based; settings: sp2 50 μM, Figure 5f
In short: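 HEK293 cells were co-transfected with GST-PIKE-A and HA-Akt, then treated with 50 μM test peptide in culture medium for various times up to 24 h. GST-PIKE-A was pulled down on glutathione beads, and associated HA-Akt was detected by anti-HA immunoblot.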

[13] = synthetic peptide 50 μM, 16 h, Figure 6a
[14] = sp2 various concentrations + TMZ 25 μM, 16 h, Figure 6d
[15] = various concentrations of sp2, 16 h, Figure 6d

T1 sequence (Q99490 1-836 isoform Q99490-2): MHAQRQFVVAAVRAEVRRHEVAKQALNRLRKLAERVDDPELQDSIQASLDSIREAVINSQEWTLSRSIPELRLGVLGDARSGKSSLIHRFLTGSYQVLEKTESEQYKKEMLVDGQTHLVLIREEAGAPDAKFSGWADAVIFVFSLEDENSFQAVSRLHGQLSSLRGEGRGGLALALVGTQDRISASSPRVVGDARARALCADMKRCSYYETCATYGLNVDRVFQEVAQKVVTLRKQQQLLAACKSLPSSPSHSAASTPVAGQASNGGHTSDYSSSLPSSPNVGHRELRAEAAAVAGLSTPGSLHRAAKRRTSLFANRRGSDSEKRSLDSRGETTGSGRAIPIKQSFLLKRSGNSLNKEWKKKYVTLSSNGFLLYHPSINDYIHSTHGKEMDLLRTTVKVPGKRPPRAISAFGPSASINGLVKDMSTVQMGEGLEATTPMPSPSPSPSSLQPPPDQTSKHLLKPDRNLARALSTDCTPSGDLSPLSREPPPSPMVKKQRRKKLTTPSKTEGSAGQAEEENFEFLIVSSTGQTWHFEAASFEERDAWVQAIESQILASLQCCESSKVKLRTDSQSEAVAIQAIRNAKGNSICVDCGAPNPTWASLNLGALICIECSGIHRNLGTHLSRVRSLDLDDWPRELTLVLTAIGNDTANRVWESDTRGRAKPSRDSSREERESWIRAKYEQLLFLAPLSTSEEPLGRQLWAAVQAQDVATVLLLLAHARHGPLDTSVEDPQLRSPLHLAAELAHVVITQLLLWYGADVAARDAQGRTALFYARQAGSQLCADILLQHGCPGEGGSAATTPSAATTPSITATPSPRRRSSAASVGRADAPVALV
T1 sequence (P31749 whole entry): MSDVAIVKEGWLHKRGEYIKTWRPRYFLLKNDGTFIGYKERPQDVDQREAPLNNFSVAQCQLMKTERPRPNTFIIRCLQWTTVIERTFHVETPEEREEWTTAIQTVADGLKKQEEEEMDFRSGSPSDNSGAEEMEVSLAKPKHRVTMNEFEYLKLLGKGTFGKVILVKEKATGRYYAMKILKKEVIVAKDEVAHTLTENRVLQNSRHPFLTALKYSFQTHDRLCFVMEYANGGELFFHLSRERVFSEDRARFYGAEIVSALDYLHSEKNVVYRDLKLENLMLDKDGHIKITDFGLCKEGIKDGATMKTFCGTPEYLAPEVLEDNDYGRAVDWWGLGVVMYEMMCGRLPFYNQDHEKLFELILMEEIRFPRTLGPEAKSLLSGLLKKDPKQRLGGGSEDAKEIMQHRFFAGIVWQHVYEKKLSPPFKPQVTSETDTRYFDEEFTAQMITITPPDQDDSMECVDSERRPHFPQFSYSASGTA

Compound: DARSGKSSLIHRFLTGSYQ [PP2]
Inhibition of the PIKE-A/Akt interaction, GST pull-down (PIKE-A/Akt interaction [7]; peptide up to 10 μM, Figure 2f): did not demonstrate an inhibitory effect
Disruption of the interaction between PIKE-A and Akt (ELISA, RLU) (PIKE-A/Akt interaction [6]): failed to block the PIKE-A/Akt interaction

Compound: O=NN(CCCl)C(=O)NCCCl [BCNU, Carmustine, reference compound]
Cell viability (MTT) (LN229 cells [8]; BCNU 50 μM, 24 h, after 40 h plasmid transfection, Figure 4c): reduced cell viability regardless of peptide transfection
Colony numbers (LN229 cells [9]): decreased the colony numbers
Colony numbers (LN-Z308 cells [10]; Figure 6e): decreased the colony numbers

Compound: Cn1nnc2c(C(N)=O)ncn2c1=O [TMZ, temozolomide, reference compound]
Cell viability (MTT) (LN-Z308 cells [2]; TMZ 25 μM, 16 h, Figure 6d): potently decreased
Cell viability (MTT) (LN229 cells [8]; TMZ 25 μM, 16 h, Figure 6d): potently decreased
Cell viability (MTT) (LN229 cells [8]; TMZ 25 μM, 24 h, compared with vehicle, Figure 4c): modest effect in repressing LN229 cell viability
Colony numbers (LN229 cells [9]): decreased the colony numbers
Colony numbers (LN-Z308 cells [10]; Figure 6e): decreased the colony numbers

Second part, led by results:

Interaction between a fragment of PIKE-A (1–356 a.a.) and Akt (PIKE-A/Akt interaction [1]): decreased the interaction
Compound: DARSG [sp4]
Cell viability (MTT) (LN-Z308 cells [2]; [13]): no effect
Invasive activity (LN-Z308 cells [3]): did not significantly affect
Akt T308 and S473 phosphorylation [4]: no effect on Akt phosphorylation
Invasive activity (LN229 cells [5]): did not significantly affect
Disruption of the interaction between PIKE-A and Akt (ELISA, RLU) (PIKE-A/Akt interaction [6]): failed to block the PIKE-A/Akt interaction

Interaction between a fragment of PIKE-A (1–356 a.a.) and Akt (PIKE-A/Akt interaction [1]): decreased the interaction
Compound: LKKDPK [sp9]

Interaction between a fragment of PIKE-A (1–356 a.a.) and Akt (PIKE-A/Akt interaction [1]): decreased the interaction
Inhibitory effect on the PIKE-A/Akt interaction, GST pull-down (PIKE-A/Akt interaction [7]; GST pull-down as in Figure 2, Figure 5e): inhibited the binding
Compound: PELRLGVL [sp2]
Cell migration (LN-Z308 cells [11]): strongly inhibits
Cell viability (MTT), co-treatment of sp2 with TMZ (LN-Z308 cells [2]; [14]): additive effect
Cell viability (MTT) (LN-Z308 cells [2]; [13]): selectively decreased LN-Z308 cell viability
Cell viability (MTT), sp2 alone (LN-Z308 cells [2]; [15]): suppressive activity of sp2 on LN-Z308 cell viability, which occurred in a dose-dependent manner
Invasive activity (LN-Z308 cells [3]): strongly inhibited the invasive activity
Cell viability (MTT), co-treatment of sp2 with TMZ (LN229 cells [8]; [14]): inhibitory trend was similar
Cell viability (MTT) (LN229 cells [8]; [13]): not in LN229 cells
Cell viability (MTT), sp2 alone (LN229 cells [8]; [15]): not as evident as in LN-Z308 cells
Akt T308 and S473 phosphorylation [4]: diminished
Invasive activity (LN229 cells [5]): strongly inhibited the invasive activity
Colony formation inhibitory effect of TMZ and BCNU on co-treatment with sp2 (LN229 cells [9]; sp2 + TMZ or BCNU): additive trend also applied
Colony formation inhibitory effect of TMZ and BCNU on co-treatment with sp2 (LN-Z308 cells [10]; 50 μM sp2 + TMZ or BCNU, Figure 6e): substantially increased
Colony formation, sp2 (LN-Z308 cells [10]; summary statement of Figure 6): strongly inhibits
Inhibition of PIKE-A binding to Akt at 24 h ([12]; 24 h in cell culture medium): lost its suppressive activity
Time at which inhibition of PIKE-A binding to Akt was seen ([12]; time course): 4 h
Time of peak inhibition of PIKE-A binding to Akt ([12]; time course): 16 h

Interaction between a fragment of PIKE-A (1–356 a.a.) and Akt (PIKE-A/Akt interaction [1]): decreased the interaction
Compound: TGSYQ [sp6]
Cell viability (MTT) (LN-Z308 cells [2]; [13]): selectively decreased LN-Z308 cell viability
Invasive activity (LN-Z308 cells [3]): did not significantly affect
Cell viability (MTT) (LN229 cells [8]; [13]): not in LN229 cells
Invasive activity (LN229 cells [5]): did not significantly affect
Disruption of the interaction between PIKE-A and Akt (ELISA, RLU) (PIKE-A/Akt interaction [6]): failed to block the PIKE-A/Akt interaction
